Screens as filed in PubChem BioAssay.
TRPC4 act: activators of mouse TRPC4 channel; Q9QUQ5; HEK293 TRPC4beta/mu-opioid, Fluo4 calcium fluorescence; hits give high values; B-score at 10 µM; hit rate 0.49% among 310,000; AID 2237;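 active = B-score above 5 SD of library B-scores, and initial fluorescence ratio not above library mean plus 5 SD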;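 note: positive B-score marks a calcium rise read as TRPC4 activation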
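Test system: HEK293 cells stably co-expressing mouse TRPC4beta and mu-opioid receptor | Schedule: Fluo4 dye loading 45 min at room temperature, 110 s recording | Measured by: Kinetic Fluo4 calcium fluorescence, 5 s baseline at 1 Hz | Evaluation: B score of integrated ratio | Controls: Buffer (low) and maximal DAMGO (high)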
TRPC4 block: blocks the mouse TRPC4 cation channel; Q9QUQ5; HEK293 TRPC4beta/mu-opioid, DAMGO-evoked Fluo4 calcium flux; hits give low values; B-score at 10 µM; hit rate 0.39% among 300,000; AID 2247;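 active = B-score over 3 SD under the library average, no early fluorescence shift, positive overall ratio signal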
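Test system – stable TRPC4beta/mu-opioid receptor HEK293 cells · Probe or stimulus – DAMGO, a submaximal dose followed by a maximal one · Dosing – one concentration per compound · Signal – Fluo4 calcium fluorescence by kinetic imaging, 5 s 1 Hz baseline · Evaluation – per-well B score of integrated baseline-normalized Fluo4 ratio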
Yeast superoxide: yeast age-related superoxide inhibition as caloric restriction mimetic | S. cerevisiae aged cells, superoxide DHE fluorescence; hits give low values | superoxide response (% of plate mean), % at 10 µM | hit rate 0.18% among 330,000;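 active = superoxide response under a set limit, about three screen SD below normal, cut at about 65% in these data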;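 note: yeast aged for seven days with compound at 30 °C before DHE staining; 100% = average MFI of all compound-treated wells on the plate with controls excluded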
TRPC4 potent: TRPC4 (mouse) allosteric potentiation | Q9QUQ5 | B-score at 10 µM | AID 2227 | HEK293 TRPC4beta/mu-opioid, DAMGO EC20, Fluo-4 Ca2+ flux; hits give high values | hit rate 0.42% among 310,000;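 active = B-score of calcium response area above 5 SD of library B-scores, with initial fluorescence ratio within 5 SD of library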;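 note: B-score of integrated fluorescence ratio over time as area under calcium response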
TRPC6 act: mouse TRPC6 channel activation | Q61143 | HEK293-TRPC6 membrane potential dye fluorescence; hits give high values | B-score at 10 µM | hit rate 0.13% among 310,000;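 active = B-score of the integrated fluorescence ratio above library mean plus 3 SD, and starting fluorescence ratio within library mean plus 5 SD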;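 note: higher score means more depolarization so channel activation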
Target sequence (Q61143 whole entry, looked up): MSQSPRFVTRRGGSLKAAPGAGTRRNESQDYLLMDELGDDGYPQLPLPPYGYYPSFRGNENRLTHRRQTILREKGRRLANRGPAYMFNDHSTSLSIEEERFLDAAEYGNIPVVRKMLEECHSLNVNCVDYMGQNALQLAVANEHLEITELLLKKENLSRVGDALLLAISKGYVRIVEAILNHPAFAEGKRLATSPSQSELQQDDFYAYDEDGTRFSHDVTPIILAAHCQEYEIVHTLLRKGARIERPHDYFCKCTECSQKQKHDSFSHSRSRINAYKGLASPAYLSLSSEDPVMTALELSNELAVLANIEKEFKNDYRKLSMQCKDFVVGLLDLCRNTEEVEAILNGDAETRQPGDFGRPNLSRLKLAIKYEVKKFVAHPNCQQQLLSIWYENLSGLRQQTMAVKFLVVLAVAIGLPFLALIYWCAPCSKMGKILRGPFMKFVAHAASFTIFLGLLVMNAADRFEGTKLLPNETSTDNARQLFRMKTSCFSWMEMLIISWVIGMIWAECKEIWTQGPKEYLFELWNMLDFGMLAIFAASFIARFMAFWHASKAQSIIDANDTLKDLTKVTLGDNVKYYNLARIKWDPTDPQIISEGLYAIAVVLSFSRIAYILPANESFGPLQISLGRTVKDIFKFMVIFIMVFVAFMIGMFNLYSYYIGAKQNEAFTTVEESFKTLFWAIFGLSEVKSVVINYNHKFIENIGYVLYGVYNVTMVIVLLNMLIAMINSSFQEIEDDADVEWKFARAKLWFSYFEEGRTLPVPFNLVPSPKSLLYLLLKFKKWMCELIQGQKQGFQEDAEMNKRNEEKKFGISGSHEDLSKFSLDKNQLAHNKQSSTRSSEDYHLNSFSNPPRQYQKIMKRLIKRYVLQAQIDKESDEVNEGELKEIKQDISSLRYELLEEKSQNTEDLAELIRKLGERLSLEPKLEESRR
TRPC6 inhibitor: mouse TRPC6 channel inhibition; HEK293-TRPC6, membrane potential dye, ACh-evoked depolarization; hits give low values; Q61143; B-score at 10 µM; hit rate 1.1% among 310,000; AID 2553;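 active = B-score under library mean minus 3 SD, initial fluorescence not abnormally high, positive integrated signal ratio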;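 note: B-score derived from integrated fluorescence ratio over the kinetic read; more negative B-score means stronger inhibition of depolarization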
TRPC4 sel inh 2: second selectivity test of TRPC6 inhibitors: effect on mouse TRPC4. HEK293 TRPC4/MOR, membrane potential dye fluorescence; channel activated by saturating DAMGO dose. inhibition, % at 10 µM. AID 2776. shares compounds with TRPC6 inhibitor. hit rate 42% among 920;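 active = compounds whose fluorescence signal differed from control wells by over 3 SD, either direction, in both duplicate plates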
TRPC4 spec: mouse TRPC4 off-target activity of TRPC6 inhibitors. shares compounds with TRPC6 inhibitor. HEK293 TRPC4/mu-opioid, membrane potential fluorescence. activity change, negative = inhibition, % at 10 µM. hit rate 61% among 920. AID 2777;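 active = rise or fall in signal beyond 3 SD of buffer-only wells in both replicate plates, either sign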;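 note: integrated kinetic ratio of fluorescence range over baseline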
HEK293 MPD ctr 2-1: parental HEK293 nonspecific activity of TRPC6 inhibitors, second screen; shares compounds with TRPC6 inhibitor; hit rate 31% among 920; signal change vs control, % at 10 µM; parental HEK293 membrane potential dye fluorescence; maximal acetylcholine challenge after compound addition;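 active = membrane potential signal moving either way by over 3 SD of the maximum-effect control, in both duplicate plates, meaning non-specific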
HEK293 MPD ctr-1: counter-screen for TRPC6 inhibitors: effect in parental HEK293 cells. hit rate 60% among 920. shares compounds with TRPC6 inhibitor. membrane potential signal change, % at 10 µM. AID 2780. parental HEK293 membrane potential dye fluorescence;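 active = membrane potential signal shifting up or down by more than 3 SD of buffer-only wells, on both duplicate plates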
HEK293 MPD ctr-2: counter-screen for TRPC6 modulators: effect in parental HEK293 cells. hit rate 51% among 2,400. membrane potential signal change, % at 10 µM. shares compounds with TRPC6 inhibitor. membrane potential dye fluorescence;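 active = membrane potential signal moves up or down beyond 5 SD from buffer-only wells, on both duplicate plates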
HEK293 MPD ctr 2-2: second counter-screen for TRPC6 modulators: effect in parental HEK293 cells. AID 488926. inhibition, % at 10 µM. shares compounds with TRPC6 inhibitor. membrane potential dye fluorescence; after compound, maximal acetylcholine stimulation. hit rate 14% among 2,400;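 active = membrane potential signal drops by more than 5 SD from the mean control signal, in both duplicate plates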;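 note: plate controls were acetylcholine ECmax control wells for no effect and buffer only wells for full effect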
TRPC4/MOR mod: mouse TRPC4 off-target activity of TRPC6 modulators; shares compounds with TRPC6 inhibitor; HEK293 TRPC4/mu-opioid, membrane potential fluorescence; percent change from control (negative = decrease, positive = increase), % at 10 µM; hit rate 69% among 2,400; AID 488927;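 active = membrane potential signal moved up or down beyond 5 SD of buffer control wells, in both duplicate plates, actives on both sides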;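 note: plate controls were assay buffer wells for no effect and DAMGO maximal-effect wells for full effect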
TRPC4 ctr inh 2: second selectivity test of TRPC6 modulators against mouse TRPC4. AID 488928. hit rate 55% among 2,400. inhibition, % at 10 µM. HEK293 TRPC4/mu-opioid, membrane potential dye fluorescence; stimulated with maximal-effect DAMGO. shares compounds with TRPC6 inhibitor;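 active = drop in membrane potential signal beyond 5 SD of the control wells in both duplicate plates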;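 note: TRPC4 counter screen for TRPC6 hits run under conditions tuned for TRPC6 not TRPC4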
TRPC6 inh conf: confirmation of mouse TRPC6 inhibitors | HEK293-TRPC6, membrane potential dye, ACh-evoked depolarization | shares compounds with TRPC6 inhibitor | AID 488960 | hit rate 43% among 3,300 | inhibition, % at 10 µM;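 active = fluorescence ratio falls more than 5 SD below the full-stimulation control mean, in both duplicate runs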;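 note: integrated fluorescence ratio of peak minus minimum over baseline after agonist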
TRPC6 act confirm: confirmation of mouse TRPC6 activators; shares compounds with TRPC6 inhibitor; HEK293-TRPC6 membrane potential dye fluorescence, FDSS; activation, % at 10 µM; hit rate 11% among 2,800;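 active = ratio signal rise beyond 5 SD above unstimulated control wells' mean, seen in both duplicate runs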;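 note: plate controls were buffer EC0 wells for no effect and acetylcholine ECmax response for full effect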
Starred values were filed as active, the others as inactive; i = inactive; x = not tested or not shown; ! = not confirmed by another sample. This is a sample that favours compounds with a hit; in the whole collection about 2.3% have one here.

SMILES	TRPC4 act	TRPC4 block	Yeast superoxide	TRPC4 potent	TRPC6 act	TRPC6 inhibitor	HEK293 MPD ctr-2	HEK293 MPD ctr 2-2	TRPC4/MOR mod	TRPC4 ctr inh 2	TRPC6 inh conf	TRPC6 act confirm	others
COc1ccc(OC)c(Nc2nc(NCc3ccco3)c3ccccc3n2)c1	i	i	101	i	i	i	x	x	x	x	x	x
CCCC1c2ccc(C)n2CCN1C(=O)Nc1ccc(F)cc1 (stereo not given)	i	i	98	i	i	i	x	x	x	x	x	x
CCN1C(=O)/C(=C/N2CCc3ccccc32)SC1=S	i	i	96	i	i	i	x	x	x	x	x	x
O=C(CN1CCN(c2ccc(O)cc2)CC1)Nc1ccc(SC(F)F)cc1	i	i	95	i	i	i	x	x	x	x	x	x
COc1cccc(Nc2nc(NCC3CCCO3)c3ccccc3n2)c1 (stereo not given)	i	i	112	i	i	-11*	i	i	-22%*	74%*	58%*	i
Cc1cccc(N(Cc2ccccc2)C(=O)c2cc(S(=O)(=O)N3CCOCC3)ccc2Cl)c1	i	i	101	i	i	i	x	x	x	x	x	x
COc1cccc(CNC(=O)CCC2CCCN(C3CCOCC3)C2)c1 (stereo not given)	i	i	103	i	i	i	x	x	x	x	x	x
CC1CCN(CCCNC(=O)c2coc3nc4ccccc4nc23)CC1	i	i	96	i	i	-5.1*	i	i	-16%*	46%*	i	i
CCCCN(C(=O)c1cc(OC)c(OC)c(OC)c1)C1=CC2CCC(C1)N2C (stereo not given)	i	i	101	i	i	i	x	x	x	x	x	x
COc1ccc(-c2cn3cc(C)ccc3n2)cc1OC	i	i	96	i	i	-7.6*	x	x	x	x	i	i	TRPC4 sel inh 2=i;TRPC4 spec=-9.8%*;HEK293 MPD ctr 2-1=-28%*;HEK293 MPD ctr-1=i
CC(=O)OCCc1c2ccccc2c(CCCN(C)C)c2ccccc12	i	i	95	i	i	-6.1*	-87%*	i	-18%*	67%*	48%*	i
COc1ccccc1S(=O)(=O)Nc1ccc2nc(C)sc2c1	x	x	99	x	x	x	x	x	x	x	x	x
CN(C)C(C)(C)C#CC(O)(c1ccccc1)c1ccccc1	i	i	93	i	i	-8.4*	x	x	x	x	67%*	i	TRPC4 sel inh 2=i;TRPC4 spec=-0.1%*;HEK293 MPD ctr 2-1=11%*;HEK293 MPD ctr-1=4.5%*
CC(C)(c1ccccc1)c1ccc(OCCCN2CCNCC2)cc1	i	i	78	i	i	-6.8*	x	x	x	x	i	i	TRPC4 sel inh 2=34%*;TRPC4 spec=i;HEK293 MPD ctr 2-1=i;HEK293 MPD ctr-1=2.3%*
Cc1nn(CC(=O)Nc2nnc(C(C)C)s2)c(=O)c2ccccc12	i	i	89	i	i	i	x	x	x	x	x	x
CN(C)CCc1cc2c(c3c1ccc1ccccc13)OCO2	i	i	101	i	i	-5.2*	i	i	-10%*	47%*	i	i
OC(CC#CCN1CCCC1)(c1ccccc1)c1ccccc1	i	i	81	i	i	-5.3*	114%*	63%*	15%*	i	65%*	x
COC(=O)C1=C(C)N(CCc2ccc(OC)c(OC)c2)C(=O)/C1=C\c1ccc(O)cc1	i	i	94	i	i	i	x	x	x	x	x	x
COc1cc(/C=C/C(=O)O)cc(S(=O)(=O)N(CC(C)C)CC(C)C)c1OC	i	i	99	i	i	i	x	x	x	x	x	x
CCOc1c(Br)cc(/C=C(\C#N)C(=O)NC2CC2)cc1OC	i	i	95	i	i	i	x	x	x	x	x	x
CC(Nc1ccc(Cl)cc1)c1cc(Cl)ccc1O (stereo not given)	i	i	88	i	i	i	x	x	x	x	x	x
O=C(CCc1nc2ccccc2s1)NCc1ccccc1F	i	i	98	i	i	i	x	x	x	x	x	x
N#CC(c1ccc(F)cc1)c1ccc(C(=O)c2ccc(F)cc2)cc1 (stereo not given)	i	i	116	i	i	-7.4*	x	x	x	x	i	i	TRPC4 sel inh 2=i;TRPC4 spec=i;HEK293 MPD ctr 2-1=i;HEK293 MPD ctr-1=i
Cc1cc(N2CCCC2)nc2ccccc12	i	i	100	i	i	-8.2*	x	x	x	x	53%*	i	TRPC4 sel inh 2=50%*;TRPC4 spec=-30%*;HEK293 MPD ctr 2-1=-6.5%*;HEK293 MPD ctr-1=-410%*
CCOC(=O)/C=C/c1ccc2c(c1)S(=O)(=O)N(Cc1ccc(OC)cc1)[C@H]2CC(=O)OCC	i	i	101	i	i	i	x	x	x	x	x	x
COc1ccc2c(c1)c(C(=O)CN1CCN(Cc3ccccc3)CC1)c(C)n2C	i	i	84	i	i	-5.3*	i	i	-14%*	60%*	i	i
COc1cccc2sc3cc(C#CC4(O)CCCCC4)ccc3c(=O)c12	x	x	107	x	x	x	x	x	x	x	x	x
COc1ccc(CCNC(=O)c2cc3c(=O)n4ccccc4nc3n(CCN3CCOCC3)c2=N)cc1	i	i	88	i	i	-5.7*	i	i	74%*	86%*	i	i
